For orientation: IC50 means the concentration needed to halve the response being measured. Usually inhibition stands for the percentage by which the read-out fell short of the control. One may read the Kp as tissue or fluid exposure divided by exposure in the circulation. For orientation: bioavailability means dose-corrected exposure relative to a reference, in per cent.

Consider ten compounds from paper PMC8898323 (ChemMedChem, 2021).

Entries after “also recorded” stand apart in the source; their conditions may differ. Where two headings read alike, the source gives them in different places.

The target of one data set is T1, hABHD6 (Homo sapiens, UniProt Q9BV23).
T1 sequence (Q9BV23 1-337): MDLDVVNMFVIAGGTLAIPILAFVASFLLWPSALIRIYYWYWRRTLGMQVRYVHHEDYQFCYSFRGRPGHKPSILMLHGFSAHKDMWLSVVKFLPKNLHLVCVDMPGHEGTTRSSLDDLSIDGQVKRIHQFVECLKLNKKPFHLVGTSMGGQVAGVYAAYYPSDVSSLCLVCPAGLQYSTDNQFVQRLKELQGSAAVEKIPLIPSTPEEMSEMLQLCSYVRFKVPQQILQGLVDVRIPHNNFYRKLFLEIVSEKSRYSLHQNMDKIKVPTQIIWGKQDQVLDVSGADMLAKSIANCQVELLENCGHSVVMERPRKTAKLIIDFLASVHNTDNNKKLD
The experiment in a line: Fluorescence-based hABHD6 inhibition assay. To be noted: for fold loss in potency for ABHD6: versus the comparator analog named in the text; for inhibition at 10 µM: read-out: % inhibition hABHD6; for hABHD6 inhibition, result in words: words in table or text, table footnote c: inactive tested at 1uM. It is filed as biochemical.

Another data set has as its target T2, hMGL (Homo sapiens, UniProt Q99685).
T2 sequence (Q99685 1-303): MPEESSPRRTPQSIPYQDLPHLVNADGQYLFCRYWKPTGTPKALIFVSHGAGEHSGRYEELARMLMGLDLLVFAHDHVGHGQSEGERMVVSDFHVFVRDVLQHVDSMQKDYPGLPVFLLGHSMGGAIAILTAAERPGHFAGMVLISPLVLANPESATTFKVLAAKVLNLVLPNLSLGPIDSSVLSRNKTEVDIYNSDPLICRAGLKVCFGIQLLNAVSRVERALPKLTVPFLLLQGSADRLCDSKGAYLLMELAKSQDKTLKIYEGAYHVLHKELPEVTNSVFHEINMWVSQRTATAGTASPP
The experiment in a line: Fluorescence-based hMGL inhibition counterscreen. It is filed as biochemical. Conditions: for hMGL inhibition, result in words: inactive tested at 1uM.

The target in a further data set is T3, hFAAH (Homo sapiens, UniProt O00519).
T3 sequence (O00519 1-579): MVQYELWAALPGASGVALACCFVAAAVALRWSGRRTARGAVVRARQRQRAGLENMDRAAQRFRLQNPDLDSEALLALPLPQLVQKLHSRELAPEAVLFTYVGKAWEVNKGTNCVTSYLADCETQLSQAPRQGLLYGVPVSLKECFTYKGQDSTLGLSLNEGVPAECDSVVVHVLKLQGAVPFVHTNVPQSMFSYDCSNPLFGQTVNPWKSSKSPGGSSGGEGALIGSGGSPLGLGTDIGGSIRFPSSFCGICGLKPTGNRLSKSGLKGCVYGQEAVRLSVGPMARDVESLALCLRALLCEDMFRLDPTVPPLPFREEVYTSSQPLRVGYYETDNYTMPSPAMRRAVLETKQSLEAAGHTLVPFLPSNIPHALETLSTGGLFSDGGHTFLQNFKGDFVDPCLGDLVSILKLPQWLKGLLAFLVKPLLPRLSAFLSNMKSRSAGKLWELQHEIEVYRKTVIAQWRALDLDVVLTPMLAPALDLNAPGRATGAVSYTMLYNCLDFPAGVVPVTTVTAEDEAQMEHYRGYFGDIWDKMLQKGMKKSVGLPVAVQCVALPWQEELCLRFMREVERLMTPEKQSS
As to the kind of experiment: Fluorescence-based hFAAH inhibition counterscreen. It is filed as biochemical. Conditions: for hFAAH inhibition, result in words: inactive tested at 1uM. Background: A counterscreen serves to expose hits that act by an unwanted route or on another target.

The nature of data set [1]: Metabolic stability in human liver microsomes. It is filed as in vitro ADME. To be noted: NADPH. Put shortly: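 Inhibitor pre-incubated at 37 °C with liver microsomal protein of the given species. Reaction started with NADPH, or buffer as control. Proteins precipitated, then parent remaining measured by LC-MS/MS in SRM mode to give t1/2.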
For orientation: Microsomes from liver hold many membrane-bound enzymes, among them those of drug oxidation.

The nature of data set [2]: Cassette pharmacokinetics in brain and plasma, male CD-1 mice. It is filed as in vivo, mouse. To be noted: for concentration at 15 min: iv; for concentration at 30 min / concentration at 60 min: po. Summed up: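 Male CD-1 mice (25–30 g), cassette dosing: single iv dose of 2 mg/kg and oral dose of 8 mg/kg per compound. Plasma and brain taken 15 min after iv, and 30 and 60 min after oral dosing, n = 3 per time point. Flash-frozen tissue extracted and quantified by LC-MS/MS (SRM) with internal standards.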

For data set [3], the system named is rat retina (AMPA excitotoxicity). To be noted: cited from earlier work.
The next data set relates to ABHD6. Conditions: read-out: IC50 ABHD6; activity-based protein profiling (ABPP) assay; ref 22b; cited from earlier work.
Setting [4] is: read-out: IC50 (nM) ± SEM hMGL, triplicate, eight concentrations.
[5] abbreviates: male, CD-1, mouse, brain, 8 mg/kg.
[6] abbreviates: male, CD-1, mouse, plasma, 8 mg/kg.

With `N#Cc1cccc(OC(=O)N2CC(OC(c3ccc(F)cc3)c3ccc(F)cc3)C2)c1` [5a, 3-Cyanophenyl 3-(bis(4-fluorophenyl)methoxy)azetidine-1-carboxylate], the “fold loss in potency for ABHD6” value on hABHD6 is “about 2 fold”. In addition, the midpoint of inhibition against hMGL, the IC50, lay at 66.1 ± 2.4 nM. The inhibition at 0.1 µM at hFAAH (read-out: % inhibition hFAAH) was 33%.

For `O=C(OC(C(F)(F)F)C(F)(F)F)N1CC(OC(c2ccc(F)cc2)c2ccc(F)cc2)C1` [6b, 1,1,1,3,3,3-Hexafluoropropan-2-yl 3-(bis(4-fluorophenyl)methoxy)azetidine-1-carboxylate], at hABHD6, the “fold loss in potency for ABHD6” value is “about 2 fold”. At hMGL, this compound yielded an IC50 of 6.4 ± 1.5 nM. Further, on hFAAH, the “hFAAH inhibition, result in words” value was “inactive”.

On to `CN(C1CN(C(=O)OC(C(F)(F)F)C(F)(F)F)C1)C(c1ccc(F)cc1)c1ccc(F)cc1` [9d, 1,1,1,3,3,3-Hexafluoropropan-2-yl 3-((bis(4-fluorophenyl)methyl) (methyl)amino) azetidine-1-carboxylate], for which the IC50 at hMGL (setting [4]) amounted to 83.5 ± 1.8 nM. The “hFAAH inhibition, result in words” value at hFAAH is “inactive”.

For `O=C(OC(C(F)(F)F)C(F)(F)F)N1CC(C(c2ccccc2)c2ccccc2)C1` [10d, 1,1,1,3,3,3-Hexafluoropropan-2-yl 3-benzhydrylazetidine-1-carboxylate], on hABHD6, the inhibition at 10 µM amounted to 37% and the “hABHD6 inhibition, result in words” value was “practically inactive”. Further, on hMGL (setting [4]), the concentration for half-maximal inhibition (IC50) was determined as 348 ± 7.5 nM. Moreover, on hFAAH, the “hFAAH inhibition, result in words” value was “inactive”.

In the case of `O=C(OC(C(F)(F)F)C(F)(F)F)N1CCc2ccccc2C1` [14a, 1,1,1,3,3,3-Hexafluoropropan-2-yl 3,4-dihydroisoquinoline-2(1H)-carboxylate], the “hMGL inhibition, result in words” value on hMGL is “lacked activity; also recorded: inactive”. The “hFAAH inhibition, result in words” value at hFAAH is “lacked activity; also recorded: inactive^c”.

On to `O=C(O[C@H](CO)C(F)(F)F)N1CCc2c(Br)cccc2C1` [14j, (R)-1,1,1-trifluoro-3-hydroxypropan-2-yl 5-bromo-3,4-dihydroisoquinoline-2(1H)-carboxylate], for which, on hABHD6, the inhibition at 10 µM was 35% and the “hABHD6 inhibition, result in words” value was “practically inactive”. The “hMGL inhibition, result in words” value at hMGL was “inactive”. For the same compound, the “hFAAH inhibition, result in words” value at hFAAH was “inactive”.

Consider `O=C(OC(C(F)(F)F)C(F)(F)F)N1Cc2ccc(OCCN3CCOCC3)cc2C1` [22f, 1,1,1,3,3,3-Hexafluoropropan-2-yl 5-(2-morpholinoethoxy)isoindoline-2-carboxylate], for which the “hMGL inhibition, result in words” value at hMGL is “inactive”. On hFAAH, the “hFAAH inhibition, result in words” value was “inactive^f”. For the same compound, the “Microsomes t1/2 min Human” value in data set [1] is reported as “most stable”. Further, the “brain permeability, result in words” value in data set [2] (comparing brain and plasma levels after iv administration at 15 min) is “brain permeable”. For the same compound, the Kp at 15 min in data set [2] (male, CD-1, mouse, brain, intravenous, 2 mg/kg) worked out at 1.2. Also, the concentration at 15 min in data set [2] (male, CD-1, mouse, brain, 2 mg/kg) is 735 ± 56 ng/g; in data set [2] (male, CD-1, mouse, plasma, 2 mg/kg), 633 ± 46 ng/mL. For the same compound, the results for the concentration at 30 min in data set [2] (setting [5]) and in data set [2] (setting [6]) were 248 ± 89 ng/g and 180 ± 72 ng/mL, respectively. Further, the concentration at 60 min in data set [2] (setting [5]) was 227 ± 95 ng/g; in data set [2] (setting [6]) it was 140 ± 31 ng/mL. This compound had a bioavailability in data set [2] (male, CD-1, mouse, plasma, oral, 8 mg/kg) of 28%. In addition, in data set [3] (rat retina), the AMPA-induced glia activation result is listed as “attenuated”. Further, the retina neuroprotection result in data set [3] (rats, AMPA excitotoxicity) was “dose-dependent retina neuroprotection”.

Turning to `O=C(OC(C(F)(F)F)C(F)(F)F)N1Cc2ccc(OCCN3CCCCC3)cc2C1` [22j, 1,1,1,3,3,3-Hexafluoropropan-2-yl 5-(2-(piperidin-1-yl)ethoxy)isoindoline-2-carboxylate], the “hMGL inhibition, result in words” value on hMGL was “inactive”. Further, the inhibition at 1 µM on hFAAH (read-out: % inhibition hFAAH) came to 71%.

For the compound `CC1(C)C2C(=O)N(OC(=O)N3CCc4c(Br)cccc4C3)C(=O)C21` (centres unmarked) [25b, 6,6-Dimethyl-2,4-dioxo-3-azabicyclo[3.1.0]hexan-3-yl 5-bromo-3,4-dihydro isoquinoline-2(1H)-carboxylate], the “fold loss in potency for ABHD6” value at hABHD6 worked out at 2 fold. The “hMGL inhibition, result in words” value on hMGL is “inactive”. The “hFAAH inhibition, result in words” value at hFAAH was “inactive”.

Take `CN(Cc1cccc(-c2ccncc2)c1)C(=O)Oc1ccc(-c2ccc(C(N)=O)cc2)cc1` [WWL70]: the IC50 in the data set on ABHD6 is […].
